Sampled rows, rich in hits. Any-hit rate of the full collection: about 1.8%.
M5 antag – human M5 muscarinic receptor antagonists, primary screen, CHO cells, Fluo-8 calcium fluorescence; CHO-hM5 cells, ACh EC80; inhibition, % at 3 µM; hit rate 0.59% among 360,000; AID 624040, 2012;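 active means inhibition above a per-plate cutoff, the mean of that plate's test compounds plus 3 SD, cut at about 27% in these data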;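 further: 0% = acetylcholine EC80 with DMSO and 100% = DMSO without agonist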
CHRM4 PAM – human M4 muscarinic receptor positive allosteric modulators, primary screen, CHO-K1 cells, Fluo-8 calcium fluorescence; hit rate 0.4% among 360,000; CHO-K1 hM4/Gqi5, ACh EC20; 0% = ACh EC20, 100% = maximal ACh; Muscarinic acetylcholine receptor M4 (Homo sapiens), P08173; AID 624126, 2012; activation, % at 3 µM;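 active means activation above its plate's cutoff, the mean activation of sample wells plus 3 SD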
Target sequence (P08173 whole entry, looked up): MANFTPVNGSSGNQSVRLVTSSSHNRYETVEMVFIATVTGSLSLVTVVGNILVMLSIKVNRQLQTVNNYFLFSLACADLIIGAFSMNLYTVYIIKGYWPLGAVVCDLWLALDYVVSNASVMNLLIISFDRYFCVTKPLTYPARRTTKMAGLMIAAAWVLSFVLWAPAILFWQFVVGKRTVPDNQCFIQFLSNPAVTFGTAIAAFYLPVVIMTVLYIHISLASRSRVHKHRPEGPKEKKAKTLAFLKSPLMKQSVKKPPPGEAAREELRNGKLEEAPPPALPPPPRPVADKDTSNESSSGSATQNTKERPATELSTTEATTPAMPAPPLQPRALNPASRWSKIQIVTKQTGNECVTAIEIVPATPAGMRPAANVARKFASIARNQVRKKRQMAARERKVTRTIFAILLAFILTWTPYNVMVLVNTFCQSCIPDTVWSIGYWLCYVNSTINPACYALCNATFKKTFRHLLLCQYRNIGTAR
M4 antag – human M4 muscarinic receptor antagonists, primary screen, CHO cells, Fluo-8 calcium fluorescence | CHO-hM4 cells, ACh EC80 | AID 624125, 2012 | inhibition, % at 3 µM | hit rate 0.73% among 360,000;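 active means inhibition above its plate's cutoff, the mean inhibition of sample wells plus 3 SD, cut at about 27% in these data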;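 further: 0% = acetylcholine EC80 with DMSO and 100% = DMSO without agonist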
M4 ag – human M4 muscarinic receptor agonists, primary screen, CHO-K1 cells, Fluo-8 calcium fluorescence; CHO-K1 hM4/Gqi5; vehicle 0%, full acetylcholine response 100%; activation, % at 3 µM; hit rate 0.14% among 360,000;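 active means activation above the run mean over all test wells plus 3 SD, cut at about 32% in these data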;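 further: peak over basal fluorescence ratio per well then scaled between controls; 0% = DMSO wells and 100% = acetylcholine at EC100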
CHRM5 PAM – human M5 muscarinic receptor positive allosteric modulators, primary screen, CHO-K1 cells, Fluo-8 calcium fluorescence; Muscarinic acetylcholine receptor M5 (Homo sapiens), P08912; AID 624038, 2012; activation, % at 3 µM; hit rate 0.3% among 360,000; CHO-K1 hM5, ACh EC20 PAM; 0% = ACh EC20, 100% = ACh EC100;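 active means activation above the run cutoff, the mean activation of all test compounds plus 3 SD, cut at about 18% in these data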
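Measured by: Fluo-8 calcium fluorescence; material: human M5 receptor in CHO-K1 cells; schedule: Post-acetylcholine fluorescence recording 140 s; benchmarks: low control EC20 acetylcholine (0%), high control EC100 acetylcholine (100%); read-out: Max/basal fluorescence ratio as % of EC20–EC100 ACh window; compound: single dose, 3 µM nominal final test concentration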
CHRM5 agonist – human M5 muscarinic receptor agonists, primary screen, CHO-K1 cells, Fluo-8 calcium fluorescence. Muscarinic acetylcholine receptor M5 (Homo sapiens), P08912. hit rate 0.19% among 360,000. CHO-K1 hM5 cells; 0% DMSO wells, 100% maximal acetylcholine response. activation, % at 3 µM. AID 624037, 2012;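 active means activation above the run's mean over test compounds plus 3 SD, cut at about 23% in these data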;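 further: signal is peak over basal fluorescence ratio across the kinetic read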
Starred values were filed as active, the others as inactive; ! = a repeat was not active.

CCOC(=O)[C@]12Cc3cc(C)ccc3[C@H]1N(Cc1ccccc1)C(=O)c1cc(OC)ccc12 was read as M5 antag -10, CHRM4 PAM 0, M4 antag -2, M4 ag -1, CHRM5 PAM 8 and CHRM5 agonist 1.
For C[C@]12CCC3C(CC[C@H]4C[C@@H](O)CC[C@]34C)[C@H]1C=CC2=O (stereo partly drawn) the results were M5 antag 4, CHRM4 PAM 15*, M4 antag -16, M4 ag 2, CHRM5 PAM 1 and CHRM5 agonist 0.
For CCOC(=O)[C@]12Cc3ccccc3[C@H]1N(CCC(=O)OC)C(=O)c1ccccc12 the results were M5 antag -8, CHRM4 PAM 5, M4 antag -9, M4 ag 0, CHRM5 PAM 3 and CHRM5 agonist 0.
`Cc1nc2cc(OC(=O)N(C)Cc3cccc(-c4ccncc4)c3)ccc2s1` gave M5 antag 21, CHRM4 PAM -15, M4 antag 15, M4 ag 27, CHRM5 PAM -24 and CHRM5 agonist 9.
CSCCC(c1nnnn1Cc1ccccc1)N1CCC(n2c(=O)[nH]c3ccccc32)CC1 (stereo not drawn) was read as M5 antag 7, CHRM4 PAM -15, M4 antag 23, M4 ag 23, CHRM5 PAM -12 and CHRM5 agonist 30*.
Screening O=C1C2CCCN2C(c2cccnc2)N1c1ccc(Cl)cc1 (stereo not drawn) returned M5 antag -7, CHRM4 PAM 30*, M4 antag 1, M4 ag 1, CHRM5 PAM 3 and CHRM5 agonist -2.
`C[C@]12CC[C@H](O)C[C@@H]1CC[C@@H]1[C@@H]2CC[C@]2(C)C(=O)CC[C@@H]12` gave M5 antag 0, CHRM4 PAM -9, M4 antag -13, M4 ag 20, CHRM5 PAM -18 and CHRM5 agonist 48*.
`CCC(c1nnnn1-c1ccc2c(c1)OCCO2)N1CCC2(CC1)C(=O)NCN2c1ccccc1` (stereo not drawn) gave M5 antag 7, CHRM4 PAM -8, M4 antag 0, M4 ag 13, CHRM5 PAM -8 and CHRM5 agonist 4.
Screening c1ccc(C(c2ccccc2)c2ccncc2)cc1 returned M5 antag 37*, CHRM4 PAM -16, M4 antag 42*, M4 ag 5, CHRM5 PAM -38 and CHRM5 agonist -11.
`CC(C)=CCN1CC[C@@]2(C)c3cc(O)ccc3CC1C2C` (stereo partly drawn) gave M5 antag 25, CHRM4 PAM -16, M4 antag 34*, M4 ag 1, CHRM5 PAM -23 and CHRM5 agonist -6.
`N#Cc1ncc(N=Cc2ccc(N(CCCl)CCCl)cc2)s1` gave M5 antag 17, CHRM4 PAM -4, M4 antag 4, M4 ag 0, CHRM5 PAM -3 and CHRM5 agonist -6.
For COc1ccc(C(c2nnnn2-c2ccc3c(c2)OCCO3)N2CCC3(CC2)C(=O)NCN3c2ccccc2)cc1 (stereo not drawn) the results were M5 antag 9, CHRM4 PAM 0, M4 antag 1, M4 ag 6, CHRM5 PAM -6 and CHRM5 agonist 2.
Screening CC1CCCN(c2ccc(C(=O)N3CCC4(CC3)OCCO4)cc2[N+](=O)[O-])C1 (stereo not drawn) returned M5 antag -4, CHRM4 PAM -2, M4 antag -7, M4 ag 2, CHRM5 PAM 6 and CHRM5 agonist -2.
For N#CC1c2ccccc2C=CN1C(=O)c1ccc(N(CCCl)CCCl)cc1 (stereo not drawn) the results were M5 antag 9, CHRM4 PAM 4, M4 antag -11, M4 ag 0, CHRM5 PAM 2 and CHRM5 agonist 1.
Screening Cc1cccc(C)c1-n1nnnc1C(c1cccs1)N1CCC2(CC1)C(=O)NCN2c1ccccc1 (stereo not drawn) returned M5 antag 3, CHRM4 PAM 7, M4 antag -19, M4 ag 4, CHRM5 PAM 2 and CHRM5 agonist 5.
O=C1OC(c2ccc(Cl)cc2)=N/C1=C\N1CC2CC(C1)c1cccc(=O)n1C2 (stereo not drawn) was read as M5 antag -9, CHRM4 PAM 15, M4 antag -5, M4 ag 1, CHRM5 PAM 22* and CHRM5 agonist -5.
For Fc1cccc(-c2ccc3c(c2)CNCc2cnnn2-3)c1 the results were M5 antag 3, CHRM4 PAM 2, M4 antag -6, M4 ag 3, CHRM5 PAM 1 and CHRM5 agonist -1.
Screening OC(Cc1ccccc1)(c1ccccc1)C1CN2CCC1CC2 (stereo not drawn) returned M5 antag 90*, CHRM4 PAM -24, M4 antag 85*, M4 ag 1, CHRM5 PAM -20 and CHRM5 agonist -8.
For Clc1ccc(OCC#CCN2CCCCCC2)cc1 the results were M5 antag 35*, CHRM4 PAM -23, M4 antag 33*, M4 ag 0, CHRM5 PAM -30 and CHRM5 agonist -15.
`O=C1NC(=O)N(c2cccc(Cl)c2)C(=O)/C1=C\c1ccc(Sc2nc3ccccc3[nH]2)o1` gave M5 antag 18, CHRM4 PAM -7, M4 antag 6, M4 ag 25, CHRM5 PAM -24 and CHRM5 agonist 36*.
`C(=NC1CCCCC1)c1c[nH]c2ccccc12` gave M5 antag 7, CHRM4 PAM 7, M4 antag -7, M4 ag 1, CHRM5 PAM 3 and CHRM5 agonist 0.
`Clc1ccc(C(OCCN2CCCCC2)c2ccccc2)cc1` (stereo not drawn) gave M5 antag 57*, CHRM4 PAM -19, M4 antag 38*, M4 ag 5, CHRM5 PAM -18 and CHRM5 agonist -1.
Screening CCN(CC)C(=O)c1ccc(NC(=O)c2cn(-c3ccccc3)nc2-c2ccc(OC)cc2)cc1 returned M5 antag 28*, CHRM4 PAM -5, M4 antag 0, M4 ag 8, CHRM5 PAM -10 and CHRM5 agonist -3.
CN(Cc1cccc(-c2ccncc2)c1)C(=O)Oc1ccccc1Cl was read as M5 antag 8, CHRM4 PAM -11, M4 antag 14, M4 ag 20, CHRM5 PAM -23 and CHRM5 agonist 3.

Screens (PubChem BioAssay)
